Compound activity: PubChem BioAssay, several laboratories
OX1R antag-1 – blocks the human orexin 1 receptor | CHO/OX1R cells, Fluo-8 calcium fluorescence, orexin A | inhibition, % at 5 µM | hit rate 0.43% among 330,000;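 active = inhibition above its plate's threshold, mean inhibition of all tested compounds on the plate plus 3 SD, cut at about 37% in these data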
Target sequence (O43613 whole entry, looked up): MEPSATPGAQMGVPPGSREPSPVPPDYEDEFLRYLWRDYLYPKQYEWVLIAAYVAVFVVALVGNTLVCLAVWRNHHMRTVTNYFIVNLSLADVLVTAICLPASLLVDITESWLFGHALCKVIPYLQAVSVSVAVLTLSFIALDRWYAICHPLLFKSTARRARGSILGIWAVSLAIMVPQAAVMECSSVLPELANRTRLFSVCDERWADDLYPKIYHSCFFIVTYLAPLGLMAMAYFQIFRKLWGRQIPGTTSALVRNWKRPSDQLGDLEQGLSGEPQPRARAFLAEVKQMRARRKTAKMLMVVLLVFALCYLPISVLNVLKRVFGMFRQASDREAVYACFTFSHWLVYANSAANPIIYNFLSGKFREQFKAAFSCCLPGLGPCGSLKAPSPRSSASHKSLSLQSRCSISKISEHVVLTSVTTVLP
CHO parental Ca – signal in parental CHO cells, OX1R antagonist counter-screen. inhibition, % at 5.6 µM. parental CHO-K1, ATP-induced calcium, Fluo-8 fluorescence. hit rate 0.63% among 330,000. AID 463079;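 active = inhibition above that plate's mean sample inhibition plus 3 SD, cut at about 26% in these data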
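Material – parental CHO cells · Reagent – ATP stimulus · Compound – single nominal dose of 5.6 µM per compound · Detection – Fluo-8 fluorescence · Read-out basis – percent inhibition of calcium signal · Controls – ATP-challenged DMSO wells low, unchallenged DMSO wells high · Repeats – no replicates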
OX1R antag-2 – antagonists of human orexin 1 receptor (OX1R); inhibition, % at 6.6 µM; OX1R-expressing cells, FRET antagonist read-out; hit rate 1.8% among 330,000; in the data active = inhibition mostly above about 38%, no sharp cut-off; inactive = mostly below about 40%
TAAR1 antagonist – antagonists of human TAAR1; Q96RJ0; CHO RD-HGA16 TAAR1, Fluo-8 calcium fluorescence, antagonist; inhibition, % at 3 µM; hit rate 1.5% among 360,000; AID 624466;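 active = inhibition above a per-plate cutoff, the mean inhibition of test compounds on that plate plus 3 SD, cut at about 49% in these data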
Target sequence (Q96RJ0 whole entry, looked up): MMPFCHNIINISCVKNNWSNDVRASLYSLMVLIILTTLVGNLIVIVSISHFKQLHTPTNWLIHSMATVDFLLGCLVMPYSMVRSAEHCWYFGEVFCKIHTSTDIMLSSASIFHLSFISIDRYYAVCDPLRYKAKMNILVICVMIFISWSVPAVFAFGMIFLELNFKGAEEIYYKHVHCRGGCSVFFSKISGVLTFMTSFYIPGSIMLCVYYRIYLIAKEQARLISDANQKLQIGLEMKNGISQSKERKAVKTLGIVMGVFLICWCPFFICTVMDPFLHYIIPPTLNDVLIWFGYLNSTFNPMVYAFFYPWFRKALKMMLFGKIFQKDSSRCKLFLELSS
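System: RD-HGA16 CHO cells with stable hTAAR1 and Gα16 | Probe or stimulus: EC80 β-phenethylamine stimulus | Dosing: 3 µM, single point | Times: Dye loading 75 min at 37 °C, then 30 min room temperature | Measured by: Fluo-8 calcium-sensitive fluorescence | Read-out basis: % inhibition of agonist calcium response | Replicates: n of 1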
TAAR1 ag – agonists of human TAAR1. Q96RJ0. CHO RD-HGA16 TAAR1, Fluo-8 calcium fluorescence; vehicle wells 0%, saturating PEA agonist 100%. activation, % at 3 µM. hit rate 0.99% among 360,000. AID 624467;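 active = activation above the mean activation of all test compounds in the run plus 3 SD, cut at about 38% in these data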
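System: CHO RD-HGA16 cells carrying human TAAR1 plus Gα16; Incubation: 17-24 h seeding, 75 min 37 °C dye, 30 min RT; Measured by: Fluo-8 fluorescence, 5 s baseline then 140 s kinetic read; Control set: DMSO and PEA EC100; Replication: single well for each compound.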
NTR1 agonist – activates human neurotensin receptor 1; NTR1-U2OS beta-arrestin-GFP spot imaging, agonist mode; hit rate 0.17% among 330,000; activation, % at 20 µM; P30989; AID 493036;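 active = activation at or above 40% of the spot to cytoplasm intensity ratio, with at least 20 cells analyzed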
TAAR1 nonsel count – nonselective antagonism, TAAR1 counter-screen. shares compounds with TAAR1 antagonist. counterscreen cell line, calcium fluorescence, antagonist mode. inhibition, % at 3 µM. hit rate 77% among 2,400. AID 651780; in the data active = inhibition above about 22%;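 note: CHO-Ga16 host cells stimulated with ATP at an EC80 level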
TAAR1 antag conf – human TAAR1 antagonism, confirmed. shares compounds with TAAR1 antagonist. TAAR1-expressing cells, fluorescence antagonist read-out. inhibition, % at 3 µM. hit rate 40% among 2,400; in the data active = inhibition above about 49%;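 note: CHO-Ga16 host cells challenged with agonist PEA near its EC80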
Ga16 nonsel ag – nonselective Ga16 agonist in TAAR1 antagonist counter-screen. shares compounds with TAAR1 antagonist. hit rate 18% among 2,400. activation, % at 3 µM. Ga16-expressing cells, calcium fluorescence, agonist counterscreen; in the data active = activation above about 12%
TAAR1 ag counter – TAAR1 agonism, antagonist counter-screen | shares compounds with TAAR1 antagonist | hTAAR1 cell line, fluorescence activation, agonist mode | activation, % at 3 µM | hit rate 2% among 2,400 | AID 651955; in the data active = activation above about 37%;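 note: CHO cells stably expressing TAAR1 with calcium dye readout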
Hits are given with their value; 0 = inactive; - = no result shown. A selection: hits, their analogues and other compounds. The true share with any hit is near 4%.

SMILES | OX1R antag-1 | CHO parental Ca | OX1R antag-2 | TAAR1 antagonist | TAAR1 ag | NTR1 agonist | TAAR1 nonsel count | TAAR1 antag conf | Ga16 nonsel ag | TAAR1 ag counter
CCOC(=O)c1cc2c(=O)n3ccccc3nc2n(Cc2ccco2)c1=NC(=O)c1cccc(OC)c1 | 0 | 0 | 0 | 56 | 0 | 0 | 25 | 0 | 0 | 0
COc1ccc(NC(C)=O)cc1NC(C)C(=O)Nc1ccc(S(=O)(=O)N2CCCCC2)cc1 (stereo unspecified) | 0 | 0 | 0 | 101 | 0 | 0 | 0 | 0 | 0 | 0
Oc1ccc(C[C@@H]2CNCCN2CCc2cc(C(F)(F)F)cc(C(F)(F)F)c2)cc1 | 0 | 0 | 0 | 0 | 0 | 0 | - | - | - | -
COC(=O)[C@]12C[C@H](CC(=O)N3CCSCC3)C(=O)N(Cc3ccc4c(c3)OCO4)C1=C[C@H](C(C)(C)C)O[C@@H]2C | - | - | - | 0 | 0 | - | - | - | - | -
O=C(NCCN1CCOCC1)c1ccc(=O)n(Cc2ccc(Cl)cc2)c1 | 0 | 0 | 0 | 105 | 0 | 0 | 0 | 0 | 0 | 0
CSc1cccc(NC(=O)CCn2c(=O)c3cccn3c3cccnc32)c1 | 0 | 0 | 0 | 57 | 0 | 0 | 25 | 0 | 0 | 0
CCCCS(=O)(=O)N1CCCc2nc(-c3ccc(Br)cc3)ccc21 | - | - | - | 0 | 0 | - | - | - | - | -
O=C(Nc1cccc(-c2csc(Nc3ccccc3)n2)c1)c1ccccc1 | 0 | 0 | 0 | 65 | 0 | 0 | 28 | 0 | 0 | 0
CCc1ccc(OCCNC(=O)c2ccccc2SCc2ccccc2)cc1 | 0 | 0 | 0 | 61 | 0 | 0 | 25 | 0 | 0 | 0
COc1cccc(CNC(=O)c2ccc(NC(=O)C3=CSCCO3)cc2)c1 | 0 | 0 | 0 | 0 | 0 | 0 | - | - | - | -
O=C(/C=C/c1cccnc1)c1ccc(NC(=O)c2cccc(Br)c2)cc1 | 0 | 0 | 0 | 0 | 0 | 0 | - | - | - | -
COc1ccc(-c2cn3cc(C)ccc3n2)cc1Br | 0 | 0 | 0 | 0 | 0 | 0 | - | - | - | -
C[C@@H]1CN([C@@H](C)CO)C(=O)CCCn2nncc2CO[C@H]1CN(C)Cc1ccc(O)cc1 | - | - | - | 0 | 0 | - | - | - | - | -
Cc1nn(C2CCS(=O)(=O)C2)c(C)c1CN(C)C(=O)c1ccc(S(=O)(=O)N(C)C)cc1 (stereo unspecified) | 0 | 0 | 0 | 0 | 0 | 0 | - | - | - | -
Cc1cn([C@H]2C[C@H](O)[C@@H](/C=C/C(=O)NCc3ccc(N(C)C)cc3)O2)c(=O)[nH]c1=O | - | - | - | 0 | 0 | - | - | - | - | -
COc1ccc(-c2cc(C(=O)Nc3c(C)n(C)n(-c4ccccc4)c3=O)c3ccccc3n2)cc1 | 0 | 0 | 0 | 58 | 0 | 0 | 26 | 0 | 0 | 0
Cc1onc(-c2c(Cl)cccc2Cl)c1C(=O)c1c[nH]c(C(=O)NCC2CCCO2)c1 (stereo unspecified) | 0 | 0 | 0 | 62.1 | 0 | 0 | 32.1 | 0 | 0 | 0
C[C@@H]1CN([C@@H](C)CO)C(=O)CCCn2cc(nn2)CO[C@H]1CN(C)C(=O)C1CCCCC1 | - | - | - | 0 | 0 | - | - | - | - | -
Nc1ccc(S(=O)(=O)NCC(=O)OCCOc2ccccc2)cc1[N+](=O)[O-] | 0 | 0 | 0 | 0 | 0 | 0 | - | - | - | -
CCCOC(=O)c1c(-c2ccc(OC)cc2)oc2ccc(-c3ccc(OC)nc3)cc12 | 0 | 0 | 0 | - | - | 0 | 0 | - | 0 | -
CCN(CC(=O)Nc1c(F)cccc1F)C(=O)c1nc2nccc(C)n2n1 | 0 | 0 | 0 | 0 | 0 | 0 | - | - | - | -
COc1ccc(-c2nc(C#N)c(NCc3ccccc3Cl)o2)cc1 | 0 | 0 | 0 | 52.6 | 0 | 0 | 0 | 0 | 0 | 0
O=C(C1CCN(S(=O)(=O)c2cccc3cccnc23)CC1)N1CCn2c1nc1ccccc12 | 0 | 0 | 0 | 60 | 0 | 0 | 28 | 0 | 0 | 0
Cc1ccc(NC(=O)CN(C)C(=O)c2cc(-c3ccco3)nc3ccccc23)cc1 | 0 | 0 | 0 | 0 | 0 | 0 | - | - | - | -
CCOCCOc1cc(NCc2ccccc2)c2ncn(C(C)C)c2c1 | - | - | - | 0 | 0 | - | - | - | - | -
SMILES | OX1R antag-1 | CHO parental Ca | OX1R antag-2 | TAAR1 antagonist | TAAR1 ag | NTR1 agonist | TAAR1 nonsel count | TAAR1 antag conf | Ga16 nonsel ag | TAAR1 ag counter
Cc1cc(NC(=O)c2ccc(C)c(C)c2)no1 | 0 | 0 | 0 | 0 | 0 | 0 | - | - | - | -
COc1ccc(-c2cc(C(=O)N3CCN(S(=O)(=O)c4ccccc4)CC3)[nH]n2)cc1 | 0 | 0 | 0 | 0 | 0 | 0 | - | - | - | -
COCCCn1c(SCc2ccccc2)nc2cc(OC)c(OC)cc2c1=N | 0 | 0 | 0 | 0 | 0 | 0 | - | - | - | -
COc1cc(OC)cc(C(=O)Nc2nc(CC(=O)NCCc3ccccc3)cs2)c1 | 0 | 0 | 0 | 0 | 0 | 0 | - | - | - | -
CN(c1ccccc1)S(=O)(=O)c1ccc(C(=O)NCc2ccc(F)cc2)cc1 | 0 | 0 | 0 | 64 | 0 | 0 | 42 | 58 | 12 | 0
Brc1ccc2nc(C3CCCCC3)c(Cc3ccccc3)n2c1 | - | - | - | 0 | 0 | - | - | - | - | -
CCOc1ccc(CN(C)C(=O)[C@H](Cc2ccccc2)NC(=O)OCc2ccccc2)cc1OC | 0 | 0 | 0 | 62 | 0 | 0 | 30 | 55 | 0 | 0
Cc1ccc(NNC(=O)c2cc(C(C)(C)C)nn2Cc2ccccc2)cc1 | 0 | 0 | 0 | 0 | 0 | 0 | - | - | - | -
O=C(Nc1ccc(Cl)c(Cl)c1)Nc1nnc(-c2ccncc2)s1 | 0 | 0 | 0 | 0 | 0 | - | - | - | - | -
CSc1nc2nccc(-c3ccc(Oc4ccccc4)cc3)n2n1 | 0 | 0 | 0 | 56.4 | 0 | 0 | 0 | 0 | 0 | 0
Cc1ccc(C(=O)Nc2ccc(C)c(S(=O)(=O)Nc3ccccc3Cl)c2)s1 | 0 | 0 | 0 | 68 | 0 | 0 | 0 | 0 | 0 | 0
COc1ccccc1N(C)S(=O)(=O)c1ccc(C(=O)Nc2ccc(C(N)=O)cc2)cc1 | 0 | 0 | 0 | 54 | 0 | 0 | 24 | 0 | 0 | 0
Cc1ccc(C)c(/C=N/Nc2ccccn2)c1 | 0 | 0 | 0 | 104.7 | 0 | 0 | 0 | 0 | 0 | 0
